# Screening results from PubChem.
# An excerpt weighted towards active compounds, which were near 3.3% of everything screened.
# PMI act satM6P: increases human PMI activity with near-saturating mannose 6-phosphate. P34949. coupled PMI enzyme assay, resazurin fluorescence, 20 min; active compounds read high; 1 = untreated enzyme, 0 = substrate-free blank. activation factor at 20 µM. 190,000 tested, 0.34% active. AID 1216;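 active = activation factor of 2 or more at 20 µM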
#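 Material: human phosphomannose isomerase with PGI, G6PDH, diaphorase coupling enzymes; amount: PMI at 15 ng/mL final; also added: Mannose-6-phosphate 1.0 mM (near-saturating) plus 0.22 mM NADP+; incubation: enzyme reaction with compound 20 min at room temperature; signal: resorufin fluorescence (Ex 544/Em 590 nm) from resazurin via diaphorase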
# ABCB1 inh: human ABCB1 inhibition, ABCG2 as counter-screen; AID 1326; P08183; 190,000 tested, 0.067% active; CCRF-Adr cells, JC-1 efflux, flow cytometry; inhibition, % at 6.6 µM; in the data active = inhibition above about 40%;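 note: 0% = vehicle and 100% = reference inhibitor; higher value means more JC-1 retained so stronger ABCB1 efflux block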
# ROMK mod: modulates human ROMK potassium channel activity; B-score at 10 µM; Tet-inducible ROMK, thallium flux fluorescence; actives lie on both sides; P48048; 130,000 tested, 2% active;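 active = signal ratio slope over the read window, or its plate-corrected B-score, at least 3 SD from the plate mean, either direction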;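 note: B-score of the F/F0 ratio slope over 7 to 12 s after thallium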
# KCC2 mod: KCC2 (human) Cl- transport modulation | Q9H2X9 | KCC2 cells, thallium flux FluoZin-2 fluorescence | B-score of Tl+ flux slope (higher = more flux/activation; lower = inhibition) at 10 µM | 190,000 tested, 2.2% active;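 active = thallium flux slope and its plate-corrected score both differing from the plate sample mean at a set confidence after two filtering rounds, in either direction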;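 note: slope of fluorescence scaled to starting intensity during 10 to 20 s after thallium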
# PMI activator: activators of human phosphomannose isomerase; P34949; purified human PMI, coupled resazurin fluorescence, 20 min; active compounds read high; 1 = vehicle control, 0 substrate-free wells; activation factor at 20 µM; 190,000 tested, 0.005% active; AID 1214;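 active = activation factor of 2 or more at 20 µM, relative to plate controls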
# ABCG2 inh: blocks JC-1 efflux by human ABCG2 transporter. inhibition, % at 6.6 µM. 190,000 tested, 0.1% active. Q9UNQ0. IgMXP3 cells, flow cytometry;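 active = inhibition above 80%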;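 note: 0% = DMSO and 100% = nicardipine control wells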
#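 System: two drug-resistant human cell lines, ABCG2 and ABCB1; controls: nicardipine high and DMSO low controls; times: 10 min exposure at 25 °C with rotation, no wash; detection: flow cytometry of retained JC-1 fluorescence; read-out basis: percent efflux inhibition, scaled nicardipine 100% to DMSO 0%; doses: one concentration, 6.6 µM final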
# KCC2 sec1: confirmation of human KCC2 transport modulators; shares compounds with KCC2 mod; AID 1713; normalised thallium flux (F/F0 slope) at 10 µM; HEK293-KCC2, thallium flux, FluoZin2 fluorescence; active compounds read high; 3,700 tested, 15% active;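 active = thallium flux slope above the same plate's solvent-only control mean plus 3 SD; inconclusive = the two replicate wells disagree; inactive = no significant difference from solvent-only control wells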
# KCC2 bumet counter: bumetanide-insensitive thallium flux in KCC2 cells with ouabain, counter-screen; shares compounds with KCC2 mod; HEK293-KCC2 + bumetanide/ouabain, thallium flux FluoZin2; active compounds read high; normalized thallium flux at 10 µM; 3,700 tested, 49% active;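 active = thallium entry rate above the same plate's blocked-transporter control wells by more than 3 SD; inconclusive = the two repeat wells disagree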;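 note: raw slope of fluorescence over initial fluorescence between 10 and 20 s after thallium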
# KCC2 sec2: confirmation of human KCC2 transport modulators; shares compounds with KCC2 mod; HEK293-KCC2, thallium flux FluoZin2 fluorescence; actives lie on both sides; F/F0 rise rate, 10–20 s post-thallium; normalized thallium flux at 10 µM; 3,700 tested, 23% active; AID 1715;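 active = thallium flux slope more than 3 SD above or below the plate's solvent-only control mean, mostly below; inconclusive = the two repeat wells disagreed; inactive = no significant shift from solvent-only controls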;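 note: raw slope with 0.1% DMSO as baseline and bumetanide as block control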
# HEK counter1: parental HEK flux effect, counter-screen; shares compounds with KCC2 mod; AID 1716; thallium flux rate (normalised fluorescence) at 10 µM; HEK293 parental cells, thallium flux FluoZin2, ouabain; baseline-ratio fluorescence slope, 10–20 s after thallium; 3,700 tested, 46% active;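 active = thallium flux rate significantly above the same plate's solvent-only control wells, beyond their mean plus 3 SD; inconclusive = the two replicate wells gave conflicting results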
# KCC2 ouabain: KCC2 (human) modulation, ouabain retest | shares compounds with KCC2 mod | HEK293-KCC2, thallium flux FluoZin2 fluorescence; bidirectional: low = inhibitor, high = activator | raw Tl+ flux slope (below DMSO = inhibition, above = activation) at 10 µM | 3,700 tested, 48% active | AID 1717;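 active = thallium flux slope beyond 3 SD from same-plate DMSO control mean in most replicates, usually higher, sometimes lower; inconclusive = repeat tests gave conflicting results; inactive = no significant difference from controls in most replicates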;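 note: slope of initial-normalized fluorescence between seconds 10 and 20 after thallium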
# HEK293 Tl flux2: counter-screen for KCC2 modulators: effect in parental HEK293 cells | thallium flux slope at 10 µM | 3,700 tested, 33% active | AID 1718 | shares compounds with KCC2 mod | thallium flux FluoZin-2 fluorescence slope;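 active = thallium flux slope above the same plate's solvent-control mean plus 3 SD in both duplicate wells; inconclusive = duplicate wells that disagreed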;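 note: run without ouabain in cells lacking the KCC2 cotransporter; slope of fluorescence scaled to its starting value between 10 and 20 s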
# * hit, by the source's call; ? = inconclusive; . = not tested or not shown.
SMILES,PMI act satM6P,ABCB1 inh,ROMK mod,KCC2 mod,PMI activator,ABCG2 inh,KCC2 sec1,KCC2 bumet counter,KCC2 sec2,HEK counter1,KCC2 ouabain,HEK293 Tl flux2
O=C(CNC(=O)c1ccccc1F)OCc1nc2ccccc2s1,1,1,-0.61,-1.9,1,2,.,.,.,.,.,.
CC1CCCCN1S(=O)(=O)c1ccc(C(=O)Nc2nnc(-c3ccccc3Cl)o2)cc1 (centres undefined),1,-1,-0.62,17*,1,2,0.014*,0.053*,0.034,?,0.042*,?
CNC(=S)N/N=C(\C)c1ccc(C(C)(C)C)cc1,1,0,.,5.7*,0.9,21,0.0093,0.018*,0.032,0.022*,?,0.013*
O=C(O)c1ccccc1Nc1ccccc1C(=O)O,1,0,.,-0.66,1,2,.,.,.,.,.,.
Cc1ccc2nc(NC(=O)Cn3cc4c(n3)CCCCC4)sc2c1,1,1,.,-2.9*,0.8,3,0.009,?,0.031,?,0.02,0.011
O=C(/C=C/c1ccco1)NC(=S)Nc1ccccc1N1CCCC1,0.9,0,-0.65,3.2*,0.9,0,0.012,0.028*,0.032,0.011*,0.023,0.01
CCCCCCn1c2c(c(=N)c3c1CCC3)CCC2,0.9,1,.,.,0.8,1,.,.,.,.,.,.
O=C(NNC(=O)c1ccc(Oc2cc(Cl)cc(Cl)c2)o1)c1ccccc1,.,.,.,28*,.,.,0.014*,0.051*,0.03,0.02*,0.036*,0.012*
COc1ccc(-c2cc(CNS(=O)(=O)c3ccc(F)cc3)on2)cc1,0.9,0,-0.037,-0.048,0.9,3,.,.,.,.,.,.
Cc1ccc(C(C)C)c(OCc2n[nH]c(=S)o2)c1,1.1,0,0.55,28*,1,-1,0.014,0.043*,?,0.034*,0.035*,0.034*
N#C/C(=C\c1ccncc1)C(N)=O,0.8,1,-0.19,1.4,1.1,8,.,.,.,.,.,.
COc1cc(C)c(S(=O)(=O)NC2CC(C)(C)NC(C)(C)C2)cc1C,1,0,-1.8,.,1,0,.,.,.,.,.,.
Cc1nc2ccc(NC(=O)c3cccc(S(=O)(=O)N4CC(C)OC(C)C4)c3)cc2s1 (centres undefined),0.9,1,-0.1,1.2,0.9,1,.,.,.,.,.,.
Cc1cc(/C=C2\SC(=S)NC2=O)c(C)n1C1CC1,1.1,0,-0.77,5.6*,1,-1,0.0086,0.029*,0.025*,0.015*,0.025*,0.011*
